Bioassay records deposited in PubChem BioAssay by Broad Institute.
This is a sample that favours compounds with a hit; in the whole collection about 3.1% have one here.
miR-122 sensor = miR-122 Renilla sensor signal increase in Huh7, primary screen, miR-122 inhibitor project, cell-based, single point, plate reader. Huh7 miR-122 Renilla luciferase sensor, 48 h; neutral wells = 0, positive control = 100. hit rate 0.3% among 340,000. activation (reporter increase), % at 12.5 µM;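 active = mean replicate activation score at least 90 and every replicate individually at or above 90; inconclusive = only one of the two criteria met; inactive = neither criterion met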;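 note: higher luciferase means less miR-122 activity so hits act as miR-122 inhibitors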
DENV2 CPE rescue = inhibitors of DENV2 cytopathic effect, primary screen, cell-based, plate reader, single concentration | hit rate 1.7% among 350,000 | DENV2-infected cells, cytopathic effect rescue | AID 651640, 2012 | CPE inhibition, % at 9.99 µM; in the data active = CPE inhibition above about 20%, passing the limit was not always enough; inconclusive = no clear call, values can overlap the other calls; tested in BHK-21 cells
rRNA inh HTS = reduced GFP signal of wild-type E. coli, primary screen, bacterial rRNA inhibitor project, GFP/RFP fluorescence, OD600, single point. hit rate 1.6% among 350,000. E. coli WT GFP vs humanized-ribosome RFP mutants, 24 h; active compounds read low; DMSO median 0, no signal -100. GFP signal change (wild-type ribosome), % (no concentration beside the values);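 active = significant combined selectivity score with lowered wild-type GFP, culture density cut under 30%, mutant RFP and density less affected; inactive = any of these conditions unmet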
E-selectin induc = E-selectin induction in HUVECs, primary screen, imaging, HUVEC, immunofluorescence imaging, single point; P16581; normalized: neutral wells 0, TNF-alpha wells 100; activation, % at 7.58 µM; hit rate 0.37% among 260,000; AID 686992, 2013;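 active = mean E-selectin-positive cell signal at least 10% of the positive control, reached in at least 60% of replicates, without over 20% cell loss; inconclusive = no rule given, readout overlaps actives, possibly toxicity-flagged; inactive = the rest, including those meeting only one limit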
Target sequence (P16581 whole entry, looked up): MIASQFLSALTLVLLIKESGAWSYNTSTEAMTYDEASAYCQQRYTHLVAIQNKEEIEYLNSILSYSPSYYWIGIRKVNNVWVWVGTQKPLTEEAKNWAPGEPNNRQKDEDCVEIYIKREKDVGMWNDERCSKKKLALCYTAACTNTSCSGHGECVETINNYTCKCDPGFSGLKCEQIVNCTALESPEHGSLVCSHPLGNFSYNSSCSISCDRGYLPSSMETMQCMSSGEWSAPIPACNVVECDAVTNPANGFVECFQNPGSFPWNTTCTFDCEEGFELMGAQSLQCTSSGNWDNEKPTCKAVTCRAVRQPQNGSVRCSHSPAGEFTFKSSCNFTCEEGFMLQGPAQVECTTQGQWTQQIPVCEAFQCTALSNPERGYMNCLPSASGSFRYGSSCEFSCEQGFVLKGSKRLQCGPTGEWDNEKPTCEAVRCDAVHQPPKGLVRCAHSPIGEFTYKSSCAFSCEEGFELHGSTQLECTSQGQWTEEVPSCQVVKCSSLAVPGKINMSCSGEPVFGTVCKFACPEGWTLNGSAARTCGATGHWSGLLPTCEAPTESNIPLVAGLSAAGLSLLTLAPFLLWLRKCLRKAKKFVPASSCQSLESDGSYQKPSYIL
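System: HUVEC / Compound: single concentration / Signal: immunofluorescence imaging / Read-out: percent E-selectin-positive cells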
Cneo AK release = Cryptococcus neoformans cell lysis inducers, primary screen, AK release luminescence, single concentration; C. neoformans lysis, adenylate kinase release luminescence, 4 h; normalised: neutral wells 0, clomiphene wells 100; lysis activity, % at 15 µM; hit rate 0.2% among 360,000; AID 651654, 2012;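 active = mean lysis activity across replicates of at least 80%, whatever share of replicates individually reach that level; inactive = mean lysis activity below 80%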
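Test system: log-phase Cryptococcus neoformans yeast cells. Input: 5 × 10^6 yeast cells/mL. Medium: fresh YPD growth medium. Doses: single dose. Incubation: static 4 h at 37 °C with compound, 1 h detection. Measured by: luminescent adenylate kinase detection reagent. Read-out: signal increase indicating cell lysis. Benchmarks: Clomiphene.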
A number is an active result; . = inactive; ? = inconclusive; / = no result shown; ! = a repeat was not active; [ ] = remark or other dose.

SMILES | miR-122 sensor | DENV2 CPE rescue | rRNA inh HTS | E-selectin induc | Cneo AK release
COc1ccc(-c2ccc3c(c2)[C@@H]2[C@@H](CCN2C(=O)C2CCCC2)[C@H](CO)N3C)cc1 | / | . | . | . | /
CC(C)NC(=O)N1C[C@H]2[C@@H](c3ccccc31)[C@@H](CO)N2C(=O)c1ccccn1 | . | 114.8 | . | . | .
Cc1ccc(S(=O)(=O)Nc2ccc3c(c2)C(=O)N([C@H](C)CO)C[C@@H](C)[C@H](CN(C)Cc2ccc(C(F)(F)F)cc2)OCCCC[C@@H](C)O3)cc1 | . | . | . | / | 118
CO[C@@H]1CN(C)C(=O)c2cc(NC(C)=O)ccc2OC[C@@H](C)N(Cc2cccc(F)c2)C[C@H]1C | / | . | . | . | .
COc1ccc(C#Cc2ccc3c(c2)O[C@@H](CN(C)C(=O)Nc2cccc(OC)c2)[C@H](C)CN([C@@H](C)CO)S3(=O)=O)cc1 | . | . | . | 35.2 | .
COc1ccccc1NC(=O)N1CC(=O)N2[C@@H](CO)[C@H](c3ccc(C#CCC(C)C)cc3)[C@@H]2C1 | / | / | . | / | /
C[C@H](O)C#Cc1ccc2c(c1)O[C@H](CN(C)CC1CCCCC1)[C@H](C)CN([C@H](C)CO)S2(=O)=O | . | . | . | . | .
C[C@@H]1CN([C@@H](C)CO)S(=O)(=O)c2ccc(C#CCN(C)C)cc2O[C@H]1CN(C)Cc1cccnc1 | . | . | . | . | .
C[C@H](CO)N1C[C@H](C)[C@@H](CN(C)Cc2cncnc2)Oc2ncc(/C=C/c3ccccc3)cc2C1=O | . | . | . | . | .
O=S(=O)(NCCOCC(F)(F)C(F)F)c1ccc2oc3ccccc3c2c1 | 107 | / | / | / | .
C[C@H](CO)N1C[C@H](C)[C@@H](CN(C)C(=O)CCCN(C)C)OCCCC[C@H](C)Oc2ccc(NS(C)(=O)=O)cc2C1=O | . | . | . | . | .
CCOc1cc(C)c(C(C)C)cc1S(=O)(=O)NCc1ccccn1 | 104.5 | / | / | / | .
CON(C)C(=O)/C=C/CCCCNC(=O)OC(C)(C)C | . | 37 | . | . | .
O=C(N[C@@H]1CC[C@@H](CCNC(=O)C2CCCC2)O[C@@H]1CO)c1ccncc1 | . | . | . | . | .
COc1cccc(CN2[C@@H](CO)[C@@H](c3ccccc3)C23CN(Cc2ccccc2OC)C3)c1 | / | / | . | / | /
COc1ccc(C(=O)OCc2c(-c3ccccc3)ncc3ccccc23)cc1 | . | . | . | . | .
CCCN(CC(=O)Nc1ccc(F)c(F)c1F)Cc1cc(=O)n2ccsc2n1 | . | . | . | . | /
CN1c2ccc(-c3ccc(F)cc3)cc2[C@@H]2[C@@H](CCN2C(=O)C2CCOCC2)[C@@H]1CO | . | ? | . | . | 81.1
Cc1ccc(-c2cc(C(=O)N3CCCc4ccccc43)no2)cc1 | . | . | . | . | .
CC[C@@H]1C=C(C(=O)O)[C@H](c2ccc3c(c2)OCO3)N1S(=O)(=O)c1ccc(C)cc1 | . | . | . | . | .
CCN(CC)CCN(C(=O)c1ccc2c(c1)OCCO2)c1nc2c(Cl)cccc2s1 | . | . | -22 | . | .
Cc1nc(N2CCCCC2)c(C#N)c(C)c1[N+](=O)[O-] | / | . | -33 | . | /
COc1ccc(C)cc1NC(=O)c1nn(C)cc1Br | . | ? | -15 | . | .
C[C@@H]1CN([C@@H](C)CO)S(=O)(=O)c2ccc(Br)cc2O[C@@H]1CN(C)C(=O)C1CCC1 | . | / | . | . | /
C=CCn1c(SCC(=O)Nc2nc3ccccc3s2)nc(O)c(CC)c1=O | . | . | -27 | 33 | .
SMILES | miR-122 sensor | DENV2 CPE rescue | rRNA inh HTS | E-selectin induc | Cneo AK release
CNC[C@@H]1Oc2c(NS(=O)(=O)c3c(C)noc3C)cccc2C(=O)N([C@H](C)CO)C[C@H]1C | / | . | . | . | /
C[C@@H]1CN([C@H](C)CO)C(=O)c2cccc(N(C)C)c2O[C@H]1CN(C)C(=O)Nc1ccccc1 | 124[16.7 µM] | . | . | . | .
C#CCN(C[C@H]1[C@H](OC(=O)Nc2c(C)noc2C)[C@H](OC(=O)Nc2c(C)noc2C)C[C@@H](C(=O)OC)[C@H]1C(=O)OC)S(=O)(=O)c1ccc(C)cc1 | . | 69.5 | . | . | .
CC(C)C[C@H]1CN(CCCC[C@H]2CNC(=O)C(=O)N2CCC2CCCCC2)C(=O)C(=O)N1CCc1ccccc1 | / | . | . | . | /
C[C@@H]1CN([C@@H](C)CO)C(=O)Cc2cc(NC(=O)Cc3ccccc3)ccc2O[C@H]1CN(C)C(=O)Nc1cccc2ccccc12 | . | 43.4 | . | 337.6 | .
COc1ccc(CNC(=O)C(c2ccc(C)o2)N(Cc2cccs2)C(=O)Cc2cccs2)cc1 (stereo not drawn) | 158.3 | / | / | / | .
C[C@@H]1CN([C@@H](C)CO)C(=O)c2cc(NC(=O)C3CCCCC3)ccc2O[C@@H](C)CCCCO[C@@H]1CN(C)C(=O)NC1CCCCC1 | . | / | . | . | 97
COC(=O)c1ccc(NS(=O)(=O)c2cc(-c3cc(C)no3)ccc2OC)cc1 | . | . | . | . | .
O=C(Cc1cccc(NC(=O)C2CCCN(C(=O)C3CC3)C2)c1)Nc1cccc(C(=O)N2CCCCC2)c1 (stereo not drawn) | . | 59 | . | . | .
C[C@H](CO)N1C[C@H](C)[C@@H](CN(C)C(=O)NC2CCCCC2)OCCCC[C@H](C)Oc2ccc(NC(=O)NC3CCCCC3)cc2C1=O | . | . | . | . | .
COC(=O)C1=C(C)N(Cc2ccco2)C(=O)N[C@@H]1c1ccco1 | . | 60 | . | . | .
COc1ccc(CC(=O)O/N=C(\N)c2ccc(Br)cc2)cc1OC | . | . | . | . | .
CCCCCC(=O)NNC(=S)NC(=O)c1ccccc1[N+](=O)[O-] | / | . | -32.2 | / | /
CC(C)NC(=O)Nc1ccc2c(c1)CC(=O)N([C@H](C)CO)C[C@H](C)[C@H](CN(C)Cc1ccc(-c3ccccc3)cc1)O2 | . | 28 | . | / | .
COc1ccc(NC(=O)N(C)C[C@H]2Oc3ccc(N(C)C)cc3CC(=O)N([C@H](C)CO)C[C@@H]2C)cc1 | . | . | . | 327.1 | .
O=C(CP(=O)(c1ccccc1)c1ccccc1)Nc1nc2ccccc2s1 | / | . | -36 | . | /
OC(c1ccc(Cl)c(F)c1)c1ncc(-c2ccccc2F)[nH]1 (stereo not drawn) | ? | . | . | . | .
C[C@H]1CC=CC[C@H](c2cccc(Cl)c2)NC(=O)[C@H](C)N(C)C(=O)c2ccccc2O1 (mixture of isomers) | / | / | . | / | /
C[C@@H]1CCCCO[C@@H](CN(C)C(=O)Nc2cccc3ccccc23)[C@H](C)CN([C@H](C)CO)C(=O)c2cc(NC(=O)Cc3ccccc3)ccc2O1 | . | . | . | . | .
COc1cccc(S(=O)(=O)N(C)C[C@H]2OCc3cnnn3CCCC(=O)N([C@H](C)CO)C[C@H]2C)c1 | . | ? | . | . | 102.7!
Nc1ccc2ccccc2c1C(=O)c1ccccc1 | . | 57 | . | . | .
CCc1ccccc1NC(=S)N1N=CCC1c1ccccc1 (stereo not drawn) | . | . | . | / | .
